Values after ≈ are worked out from the molar mass of the structure shown. Where a SMILES comes first, the peptide text is derived from it. [ ]: non-standard residue; d: D form. The star is where a group is joined. Bip = N[C@@H](Cc1ccc(-c2ccccc2)cc1)C(=O)O; NHPhenethyl = c1ccc(CCN*)cc1; NHBn = c1ccc(CN*)cc1; NHiPr = CC(C)N*
Key:
Staphylococcus aureus [1] = assay: Antibacterial activity against Staphylococcus aureus ATCC 25923 by microdilution method; type: functional
Method in brief: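 Standard broth microdilution MIC against S. aureus ATCC 25923, without albumin. Run in triplicate.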

Staphylococcus aureus [2] = assay: Antibacterial activity against Staphylococcus aureus ATCC 25923 in presence of BSA 1 by microdilution method; type: functional
Method in brief: (§1)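 Standard broth microdilution MIC against S. aureus ATCC 25923 with albumin in the assay at 0.55 mM. Albumin grades: BSA I, essentially fatty acid and globulin free, ≥99%. BSA II ≥96%. HSA I, essentially fatty acid free, ~99%. HSA II ≥96%. Run in duplicate.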

[3] = Binding affinity to BSA 1 by isothermal titration calorimetry; design: species or system Bos taurus
Method in brief: (§2)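 ITC at 25 °C with 1 mL cell. Peptide (2.1 mM) injected in 20 aliquots of 5 µL, 400 s apart, into stirred (200 rpm) albumin (0.11 mM) in 50 mM Tris-HCl, 10 mM CaCl₂, pH 8.2. Dilution heats from peptide-into-buffer titrations were subtracted. First injection excluded. Isotherm fitted to a one-site model; KD = 1/Ka.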

[4] = Binding affinity to BSA 2 by isothermal titration calorimetry; design: species or system Bos taurus; method in brief: as §2
[5] = Binding affinity to HSA 1 by isothermal titration calorimetry; design: species or system Homo sapiens; method in brief: as §2
Staphylococcus aureus [6] = assay: Antibacterial activity against Staphylococcus aureus ATCC 25923 in presence of HSA 1 by microdilution method; type: functional; method in brief: as §1
[7] = Binding affinity to HSA 2 by isothermal titration calorimetry; design: species or system Homo sapiens; method in brief: as §2
Staphylococcus aureus [8] = assay: Antibacterial activity against Staphylococcus aureus ATCC 25923 in presence of HSA 2 by microdilution method; type: functional; method in brief: as §1
Staphylococcus aureus [9] = assay: Antibacterial activity against Staphylococcus aureus ATCC 25923 in presence of BSA 2 by microdilution method; type: functional; method in brief: as §1

Structure (SMILES)	MIC (Staphylococcus aureus [1])	MIC (Staphylococcus aureus [2])	Kd [3]	Kd [4]	Kd [5]	MIC (Staphylococcus aureus [6])	Kd [7]	MIC (Staphylococcus aureus [8])	MIC (Staphylococcus aureus [9])
C[C@H](CNC(=O)[C@H](CCCNC(=N)N)NC(=O)[C@H](Cc1ccc(-c2ccccc2)cc1)NC(=O)[C@@H](N)CCCNC(=N)N)c1ccccc1	4 µg/mL (≈ 5.96 µM)	31 µg/mL	12.4 µM	–	–	–	–	–	–
N=C(N)NCCC[C@H](NC(=O)[C@H](Cc1ccc(-c2ccccc2)cc1)NC(=O)[C@@H](N)CCCNC(=N)N)C(=O)NCCc1ccccc1 (H-Arg-[Bip]-Arg-NHPhenethyl)	4 µg/mL (≈ 6.09 µM)	47 µg/mL	11.1 µM	–	–	–	–	–	–
N=C(N)NCCC[C@H](NC(=O)[C@H](Cc1ccc(-c2ccccc2)cc1)NC(=O)[C@@H](N)CCCNC(=N)N)C(=O)NCCCc1ccccc1	2 µg/mL (≈ 2.98 µM)	25 µg/mL	22.2 µM	–	–	–	–	–	–
C[C@@H](CNC(=O)[C@H](CCCNC(=N)N)NC(=O)[C@H](Cc1ccc(-c2ccccc2)cc1)NC(=O)[C@@H](N)CCCNC(=N)N)c1ccccc1	4 µg/mL (≈ 5.96 µM)	31 µg/mL	12.2 µM	–	–	–	–	–	–
N=C(N)NCCC[C@H](NC(=O)[C@H](Cc1ccc(-c2ccccc2)cc1)NC(=O)[C@@H](N)CCCNC(=N)N)C(=O)N(Cc1ccccc1)Cc1ccccc1	2 µg/mL (≈ 2.73 µM)	13 µg/mL	10 µM	12.3 µM	10.4 µM	6 µg/mL	15.9 µM	11 µg/mL	6 µg/mL
N=C(N)NCCC[C@H](NC(=O)[C@H](Cc1ccc(-c2ccccc2)cc1)NC(=O)[C@@H](N)CCCNC(=N)N)C(=O)NCc1ccccc1 (H-Arg-[Bip]-Arg-NHBn)	5 µg/mL (≈ 7.78 µM)	47 µg/mL	4.3 µM	13 µM	15.7 µM	40 µg/mL	15.5 µM	80 µg/mL	30 µg/mL
CCN(Cc1ccccc1)C(=O)[C@H](CCCNC(=N)N)NC(=O)[C@H](Cc1ccc(-c2ccccc2)cc1)NC(=O)[C@@H](N)CCCNC(=N)N	5 µg/mL (≈ 7.45 µM)	38 µg/mL	17.3 µM	–	–	–	–	–	–
CC(C)NC(=O)[C@H](CCCNC(=N)N)NC(=O)[C@H](Cc1ccc(-c2ccccc2)cc1)NC(=O)[C@@H](N)CCCNC(=N)N (H-Arg-[Bip]-Arg-NHiPr)	47 µg/mL (≈ 79 µM)	110 µg/mL	14.1 µM	14.5 µM	10.8 µM	113 µg/mL	18.2 µM	100 µg/mL	80 µg/mL
CN(Cc1ccccc1)C(=O)[C@H](CCCNC(=N)N)NC(=O)[C@H](Cc1ccc(-c2ccccc2)cc1)NC(=O)[C@@H](N)CCCNC(=N)N	7 µg/mL (≈ 10.7 µM)	38 µg/mL	6.7 µM	–	–	–	–	–	–

Reference: ChEMBL document CHEMBL1145426, “Albumin binding of short cationic antimicrobial micropeptides and its influence on the in vitro bactericidal effect” (J Med Chem, 2007)
